Test results: ChEMBL document CHEMBL4229360, “Antimalarial agents against both sexual and asexual parasites stages: structure-activity relationships and biological studies of the Malaria Box compound 1-[5-(4-bromo-2-chlorophenyl)furan-2-yl]-N-[(piperidin-4-yl)methyl]methanamine (MMV019918) and analogues” (Eur J Med Chem, 2018)
pIC50: −log10 of the molar value.

What was measured:
[1] = system: Plasmodium falciparum; assay: Antiplasmodial activity against chloroquine-sensitive Plasmodium falciparum D10 after 72 hrs by lactate dehydrogenase assay; format: functional, organism-based; conditions: D10, 72 h
Procedure, shortened: (§1)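 Asynchronous blood-stage cultures at 1–1.5% parasitemia and 1% final hematocrit in human A+ RBCs, RPMI 1640 with 1% AlbuMax, hypoxanthine, HEPES and glutamine. Serial dilutions from DMSO stocks, final DMSO <1%. Incubated 72 h at 37 °C under 1% O₂/5% CO₂. IC50 is the mean of ≥3 experiments in duplicate.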

[2] = system: Plasmodium falciparum; assay: Antiplasmodial activity against chloroquine-resistant Plasmodium falciparum W2 after 72 hrs by lactate dehydrogenase assay; format: functional, organism-based; conditions: W2, 72 h; procedure, shortened: as §1
[3] = system: Plasmodium falciparum; assay: Gametocytocidal activity against Plasmodium falciparum 3D7 elo1-pfs16-CBG99 late-stage (4 to 5) gametocytes assessed as inhibition of parasite viability after 72 hrs by luciferase reporter assay; format: functional, organism-based; conditions: 3D7 elo1-pfs16-CBG99, 72 h
Procedure, shortened: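 Transgenic 3D7elo1-pfs16-CBG99 gametocytes express CBG99 luciferase from the pfs16 promoter. Stage IV–V gametocytes (Giemsa-checked) were exposed at day 8–10 after NAG addition to serial dilutions in complete medium for 72 h. Samples at 2% haematocrit were then mixed 1:1 with D-luciferin (1 mM, pH 5.5 citrate) for 10 min and luminescence was read. IC50 came from non-linear regression, mean of ≥3 experiments in duplicate.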

[4] = Cytotoxicity against mouse NIH/3T3 cells after 24 hrs by neutral red uptake assay; format: cell-based, NIH3T3; conditions: read-out: TC50
Procedure, shortened: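 NIH3T3 cells exposed for 24 h; viability by neutral red uptake. Mean of three experiments, six replicates each.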

[5] = system: Plasmodium falciparum; assay: Antiplasmodial activity against asexual blood stage Plasmodium falciparum NF54 after 72 hrs by SYBR green-based fluorometric analysis; format: functional, organism-based; conditions: NF54, 72 h
Procedure, shortened: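 Asexual NF54 seeded at 0.83% parasitaemia, 1.5% haematocrit, in RPMI1640 with 10% human serum. Serial dilutions, final DMSO 0.1%. Incubated 72 h at 37 °C under 3% O2, 4% CO2, then read by SYBR Green fluorescence.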

[6] = system: Plasmodium falciparum; assay: Gametocytocidal activity against Plasmodium falciparum NF54 HGL gametocytes assessed as inhibition of parasite viability after 72 hrs by ONE-Glo reagent based luminescence assay; format: functional, organism-based
Procedure, shortened: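 NF54 gametocytes raised in 5% haematocrit RPMI1640/10% human serum, with 50 mM NAG on days 4–9. Mainly stage IV gametocytes isolated on day 11 by Percoll gradient and seeded at 5000 cells/well, final DMSO 0.1%. Incubated 72 h at 37 °C, 3% O2, 4% CO2; viability by ONE-Glo luminescence.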

Work on Clc1ccc(-c2ccc(CNCC3CCNCC3)o2)c(Br)c1 yielded a pIC50 [1] of 6.29, a pIC50 [2] of 5.73 and a pIC50 [3] of 5.96. For the same compound, the CC50 at 24 h [4] was under 5000 nM.
With Fc1ccc(-c2ccc(CNCC3CCNCC3)o2)cc1 the pIC50 [1] was 5.68, the pIC50 [2] was 5.10 and the pIC50 [3] was 5.22.
COc1ccccc1-c1ccc(CNCC2CCNCC2)o1 gave a pIC50 [1] of 5.00, a pIC50 [2] of under 4.82 and a pIC50 [3] of 4.93. For the same compound, the CC50 at 24 h [4] was 53000 nM.
Clc1cc(Br)ccc1-c1ccc(CNCC2CCNCC2)s1 gave a pIC50 [1] of 6.14, a pIC50 [2] of 5.66 and a pIC50 [3] of 6.07. It also gave a pIC50 [5] of 6.55, a pIC50 [6] of 7.70 and a CC50 at 24 h [4] of under 5000 nM.
Clc1ccc(-c2nnc(CNCC3CCNCC3)o2)c(Br)c1 gave a pIC50 [1] of under 4.89, a pIC50 [2] of 5.10 and a pIC50 [3] of under 4.59.
Work on Clc1ccc(-c2ccc(CNCC3CCNCC3)s2)c(Br)c1 yielded a pIC50 [1] of 6.28, a pIC50 [2] of 5.85 and a pIC50 [3] of 6.08. For the same compound, the pIC50 [5] was 6.38, the pIC50 [6] was 7.55 and the CC50 at 24 h [4] was under 5000 nM.
FC(F)(F)c1ccc(-c2cccc(CNCC3CCNCC3)n2)cc1 gave a pIC50 [1] of 6.34, a pIC50 [2] of 5.47 and a pIC50 [3] of 5.40.
C[N+](C)(C)CCCNCc1ccc(-c2ccc(Cl)cc2Br)o1 showed a pIC50 [1] of 5.60, a pIC50 [2] of 5.26 and a pIC50 [3] of under 4.62.
With Clc1cc(-c2ccccc2)ccc1-c1ccc(CNCC2CCNCC2)o1 the pIC50 [1] was 6.00, the pIC50 [2] was 5.52 and the pIC50 [3] was 5.85. It also gave a CC50 at 24 h [4] of 5000 nM.
With CN(C)c1ccc2nc3ccc(N(C)C)cc3[s+]c2c1 [METHYLENE BLUE ANHYDROUS] the pIC50 [3] was 7.52.
Clc1ccc(-c2nnc(CNCC3CCNCC3)[nH]2)cc1 gave a pIC50 [1] of under 4.89, a pIC50 [2] of under 4.89 and a pIC50 [3] of under 4.89.
